Experimental findings from ChEMBL document CHEMBL1147829, “4-(Aminoalkylamino)-3-benzimidazole-quinolinones as potent CHK-1 inhibitors” (Bioorg Med Chem Lett, 2006) are described below.

In assay [1] the target is T1, Serine/threonine-protein kinase Chk1 (Homo sapiens, UniProt O14757).
T1 sequence (O14757 whole entry): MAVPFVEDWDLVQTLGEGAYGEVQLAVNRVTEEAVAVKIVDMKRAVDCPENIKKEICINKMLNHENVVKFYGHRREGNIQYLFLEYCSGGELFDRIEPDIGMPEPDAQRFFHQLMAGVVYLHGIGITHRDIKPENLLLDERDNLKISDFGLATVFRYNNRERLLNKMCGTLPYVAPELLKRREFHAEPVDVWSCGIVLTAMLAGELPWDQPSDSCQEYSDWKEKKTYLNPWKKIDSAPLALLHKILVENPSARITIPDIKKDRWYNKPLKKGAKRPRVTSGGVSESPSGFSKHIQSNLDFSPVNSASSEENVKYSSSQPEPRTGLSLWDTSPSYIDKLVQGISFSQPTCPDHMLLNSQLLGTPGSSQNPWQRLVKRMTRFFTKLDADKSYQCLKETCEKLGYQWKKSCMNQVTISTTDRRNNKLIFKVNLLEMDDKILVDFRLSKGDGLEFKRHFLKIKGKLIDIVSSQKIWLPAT
The assay can be described thus: Inhibition of CHK1.

Assay [2] has as its system MDA-MB-435. As to the kind of experiment: Cytotoxicity against human MDA-MB-435 cells in presence of camptothecin. It is filed as functional, cell-based. The method, boiled down:
(§1)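 MDA-MB-435 cells seeded at 5×10³ per well and allowed 4 h at 37 °C under 5% CO₂. They were then exposed to the agent alone or combined with camptothecin, with DMSO as vehicle control, for 48 h. MTS was developed 4 h and read at 490 nm with medium-only background subtracted. Percent was calculated relative to DMSO-treated cells.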

The subject of assay [3] is MDA-MB-435. As to the kind of experiment: Cytotoxicity against human MDA-MB-435 cells. It is filed as functional, cell-based. The method, boiled down:
as §1

Active and inactive are the calls of the source. The calls are words filed in the database; no cut-off is given here.

One may read the IC50 as the concentration that gives 50% inhibition. Read a low IC50 as inhibition by little substance. `Nc1c(-c2nc3ccccc3[nH]2)c(=O)[nH]c2ccccc12` gave an IC50 in assay [1] of 731 nM.

For `O=c1[nH]c2ccccc2c(N[C@@H]2CN3CCC2CC3)c1-c1nc2ccccc2[nH]1`, the IC50 in assay [1] was 7.6 nM.

Take `O=c1[nH]c2ccccc2c(N[C@H]2CN3CCC2CC3)c1-c1nc2ccccc2[nH]1`: the half-maximal inhibitory concentration (IC50) in assay [1] turned out to be 482 nM.

Compound `Oc1nc2ccc(Cl)cc2c(NC2CCCNC2)c1-c1nc2ccccc2[nH]1` (stereo unspecified) gave an IC50 in assay [1] of 1.04 nM.

As for `O=c1[nH]c2ccc(Cl)cc2c(N[C@@H]2CCNC2)c1-c1nc2ccccc2[nH]1`, the IC50 in assay [1] was 7.2 nM.

Compound `Cc1ccc2[nH]c(=O)c(-c3nc4ccccc4[nH]3)c(NC3CCCNC3)c2c1` (stereo unspecified) yielded an IC50 in assay [1] of 1.4 nM.

`CCN(CC)c1c(-c2nc3ccccc3[nH]2)c(=O)[nH]c2ccccc12`: the half-maximal inhibitory concentration (IC50) in assay [1] is > 30000 nM.

Compound `Cc1ccc2nc(O)c(-c3nc4ccccc4[nH]3)c(NC3CCNCC3)c2c1` showed an IC50 in assay [1] of 3.3 nM.

In assay [1], `Cc1ccc2nc(O)c(-c3nc4ccccc4[nH]3)c(N[C@@H]3CN4CCC3CC4)c2c1` showed an IC50 of 0.35 nM.

As for `O=c1[nH]c2ccc(Cl)cc2c(NC2CCNCC2)c1-c1nc2ccccc2[nH]1`, the midpoint of inhibition in assay [1], the IC50, lay at 3.3 nM.

As to `Cc1cccc2c(N[C@@H]3CN4CCC3CC4)c(-c3nc4ccccc4[nH]3)c(O)nc12`, 138 nM corresponded to half-maximal inhibition in assay [1] (IC50).

As for `Oc1nc2ccc(Cl)cc2c(N[C@H]2CCNC2)c1-c1nc2ccccc2[nH]1`, the IC50 in assay [1] worked out at 0.5 nM.

As for `O=c1[nH]c2ccc(Cl)c(Cl)c2c(N[C@@H]2CN3CCC2CC3)c1-c1nc2ccccc2[nH]1`, in assay [1], the IC50 is 21.7 nM.

In assay [1], `O=c1[nH]c2ccccc2c(O)c1-c1nc2ccccc2[nH]1` returned an IC50 of 2950 nM.

Usually EC50 stands for the concentration giving half of the maximal effect. High values mean weaker potency, low ones greater potency. Take `O=c1[nH]c2ccc(Cl)cc2c(N[C@@H]2CN3CCC2CC3)c1-c1nc2ccccc2[nH]1`: the outcome in the assay with MDA-MB-435 [2] was Active. Besides, the midpoint of the response with MDA-MB-435 [3], the EC50, lay at 80 nM.
